TAAR1 antagonist – antagonists of human TAAR1; CHO RD-HGA16 TAAR1, Fluo-8 calcium fluorescence, antagonist; inhibition, % at 3 µM; actives 1.5% (n = 360,000); AID 624466;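 active means inhibition above a per-plate cutoff, the mean inhibition of test compounds on that plate plus 3 SD, cut at about 49% in these data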;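 further: 0% = DMSO plus EC80 beta-PEA response and 100% = DMSO alone without agonist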
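Test system – hTAAR1-expressing CHO RD-HGA16 cells, Gα16-coupled · Reagent – β-PEA at EC80 concentration, post-compound challenge · Compound dosing – 3 µM, single point · Timing – 140 s kinetic read after compound, 140 s after agonist · Detection – Fluo-8 intracellular calcium dye fluorescence, real-time kinetic reads · Control set – DMSO and EC80 PEA controls · Repeats – n of 1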
OX1R antag-1 – blocks the human orexin 1 receptor | O43613 | CHO/OX1R cells, Fluo-8 calcium fluorescence, orexin A | inhibition, % at 5 µM | actives 0.43% (n = 330,000);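 active means inhibition above its plate's threshold, mean inhibition of all tested compounds on the plate plus 3 SD, cut at about 37% in these data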;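 further: 0% = orexin A challenge wells and 100% = SB-334867-A antagonist wells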
OX1R antag-2 – OX1R (human) antagonism. O43613. OX1R-expressing cells, FRET antagonist read-out. inhibition, % at 6.6 µM. actives 1.8% (n = 330,000); in the data active means inhibition mostly above about 38%, no sharp cut-off; inactive means mostly below about 40%;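 further: 0% = agonist challenge alone and 100% = reference antagonist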
GPR7 antag – human neuropeptides B/W receptor 1 antagonism; GPR7-expressing cells, fluorescence antagonist assay; inhibition, % at 4.4 µM; actives 1.1% (n = 290,000); in the data active means inhibition above about 16%, passing the limit was not always enough;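 further: cells stimulated with the agonist NPW; 0% = agonist with vehicle and 100% = vehicle without agonist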
Target sequence (P48145 whole entry, looked up): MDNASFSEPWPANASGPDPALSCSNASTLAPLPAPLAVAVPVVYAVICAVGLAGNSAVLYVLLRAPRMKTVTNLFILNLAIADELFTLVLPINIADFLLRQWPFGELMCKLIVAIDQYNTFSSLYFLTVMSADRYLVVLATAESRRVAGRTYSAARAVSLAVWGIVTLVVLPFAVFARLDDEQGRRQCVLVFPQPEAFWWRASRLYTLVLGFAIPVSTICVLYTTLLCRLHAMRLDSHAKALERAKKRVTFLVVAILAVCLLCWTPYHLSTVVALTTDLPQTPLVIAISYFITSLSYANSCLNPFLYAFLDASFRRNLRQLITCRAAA
CHO parental Ca – signal in parental CHO cells, OX1R antagonist counter-screen; actives 0.63% (n = 330,000); inhibition, % at 5.6 µM; parental CHO-K1, ATP-induced calcium, Fluo-8 fluorescence;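 active means inhibition above that plate's mean sample inhibition plus 3 SD, cut at about 26% in these data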;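 further: 0% = ATP-challenged DMSO wells and 100% = DMSO wells without ATP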
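Material – parental CHO cells · Reagent – ATP stimulus · Compound – single nominal dose of 5.6 µM per compound · Detection – Fluo-8 fluorescence · Read-out basis – percent inhibition of calcium signal · Controls – ATP-challenged DMSO wells low, unchallenged DMSO wells high · Repeats – no replicates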
TAAR1 agonist – agonists of human TAAR1. CHO RD-HGA16 TAAR1, Fluo-8 calcium fluorescence; vehicle wells 0%, saturating PEA agonist 100%. activation, % at 3 µM. actives 0.99% (n = 360,000). AID 624467;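 active means activation above the mean activation of all test compounds in the run plus 3 SD, cut at about 38% in these data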
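Test system: RD-HGA16 (CHO) cells co-expressing Gα16 and hTAAR1 | Doses: Single dose, 3 µM | Schedule: 17-24 h seeding, 75 min 37 °C dye, 30 min RT | Evaluation: % activation from peak over basal fluorescence ratio, DMSO-to-PEA scaled | Technique: Kinetic Fluo-8 calcium fluorescence | Benchmarks: Low control DMSO, high control PEA (EC100)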
nonsel antag count – counter-screen for TAAR1 antagonists: nonselective antagonists. AID 651780. shares compounds with TAAR1 antagonist. actives 77% (n = 2,400). inhibition, % at 3 µM. counterscreen cell line, calcium fluorescence, antagonist mode; in the data active means inhibition above about 22%;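 further: CHO-Ga16 host cells stimulated with ATP at an EC80 level; 0% = agonist EC80 plus vehicle and 100% = vehicle without agonist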
TAAR1 ant conf – human TAAR1 antagonism, confirmed; shares compounds with TAAR1 antagonist; inhibition, % at 3 µM; actives 40% (n = 2,400); TAAR1-expressing cells, fluorescence antagonist read-out; in the data active means inhibition above about 49%;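 further: CHO-Ga16 host cells challenged with agonist PEA near its EC80; 0% = agonist at EC80 plus vehicle and 100% = vehicle with no agonist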
Ga16 ag counter – nonselective Ga16 agonism, counter-screen; shares compounds with TAAR1 antagonist; Ga16-expressing cells, calcium fluorescence, agonist counterscreen; activation, % at 3 µM; actives 18% (n = 2,400); AID 651953; in the data active means activation above about 12%;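 further: 0% = vehicle wells and 100% = saturating stimulus response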
TAAR1 ag counter – TAAR1 agonism, antagonist counter-screen | shares compounds with TAAR1 antagonist | hTAAR1 cell line, fluorescence activation, agonist mode | activation, % at 3 µM | actives 2% (n = 2,400) | AID 651955; in the data active means activation above about 37%;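 further: CHO cells stably expressing TAAR1 with calcium dye readout; 0% = DMSO vehicle and 100% = full agonist response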
Numbers without * were called inactive; / = no result given. Most compounds without a hit are left out; they make up all but 4.6% or so of the library.

SMILES	TAAR1 antagonist	OX1R antag-1	OX1R antag-2	GPR7 antag	CHO parental Ca	TAAR1 agonist	nonsel antag count	TAAR1 ant conf	Ga16 ag counter	TAAR1 ag counter
Cc1cc(C(=O)COC(=O)c2nccnc2N)c(C)n1C	105.4*	-19.4	70.4	-9.7	-9.7	-3.1	10.8	6.6	-1.1	-1.9
CCc1ccccc1CC1CN(Cc2ccccc2)Cc2ccccc2N1c1ccc(OC)cc1 (centres undefined)	-22.4	/	/	/	/	4.5	/	/	/	/
COc1ccc(NC(=O)CN(C)C(=O)c2ccc3c(c2)CC(c2ccccc2)OC3=O)cc1 (centres undefined)	-4.7	/	/	/	/	4.7	/	/	/	/
O=C1C(NS(=O)(=O)c2cccs2)=C(N2CCN(Cc3ccccc3)CC2)C(=O)c2ccccc21	70.8*	-19.8	36.8	-15.9	-22.7	9.5	30.0*	48.7*	5.9	4.4
CCOC(=O)C1=CCN(S(=O)(=O)c2ccccc2F)C1c1ccc(Br)cc1 (centres undefined)	26.1	/	/	/	/	0.5	/	/	/	/
O=C1CCCN2N=C(SCC(=O)Nc3cccc(Cl)c3)SC2=N1	-9.3	-16.8	17.4	5.7	-6.3	13.5	/	/	/	/
O=C(COC(=O)c1ccc(Br)o1)NCCNC(=O)COC(=O)c1ccc(Br)o1	-12.7	-22.8	21.3	/	-5.5	6.4	/	/	/	/
Cc1ccc(S(=O)(=O)N2CCOCC2)cc1C(=O)Nc1ccc(-c2cn3ccsc3n2)cc1	73.7*	7.5	58.2	1.9	8.3	17.9	30.4*	74.5*	10.1	8.7
O=[N+]([O-])c1cccnc1SCc1c(F)cccc1Cl	52.4*	-30.7	24.0	-18.1	-7.4	10.4	15.6	27.1	3.3	8.6
COc1cccc(NC(=O)Cn2nnc(-c3ccccc3N)n2)c1	-0.6	-11.7	8.0	-2.6	-6.3	6.4	/	/	/	/
Cc1cc(C)n(-c2nc(Nc3ccccc3C(F)(F)F)nc(-n3nc(C)cc3C)n2)n1	91.8*	62.5*	59.7	0.8	41.7*	37.0	42.5*	70.2*	13.2*	16.6
CC1CCCCC1NC(=O)Cn1ncc2ccccc21 (centres undefined)	-4.1	-14.6	12.7	-0.2	-7.3	-0.8	/	/	/	/
O=C1N[C@@H](Cc2ccccc2)COC(=O)[C@H](Cc2ccc(F)cc2)CC/C=C/C[C@H]1CC(=O)N(CCO)Cc1ccccc1	65.7*	3.9	3.8	/	-2.2	27.4	17.1	26.4	4.9	3.5
Cc1ccc(NC(=O)C2CCN(S(=O)(=O)c3cccs3)CC2)cc1	19.1	-20.6	-2.9	0.4	-4.2	1.1	/	/	/	/
CCN(CC)C(=O)c1[nH]cnc1C(=O)NCC(=O)OCc1ccccc1	70.8*	-10.0	17.0	-9.5	-5.3	24.6	25.2*	52.4*	9.5	8.5
CN1CCN(c2ncnc3c2[nH]c2ccc(F)cc23)CC1	10.3	-14.6	8.0	-9.2	-11.4	10.5	/	/	/	/
COC1=CC(=O)OC(c2cccc(C#N)c2)C1 (centres undefined)	-22.4	/	/	/	/	2.5	/	/	/	/
O=C(O)c1sccc1S(=O)(=O)N1CCOCC1	-17.7	1.5	15.6	/	-9.0	6.7	/	/	/	/
NS(=O)(=O)c1ccc(O)c(N2C(=O)c3cccc4c(C(=O)c5ccccc5)ccc(c34)C2=O)c1	/	/	/	-8.6	/	/	/	/	/	/
Cc1ccc(-c2nc3ccccc3[nH]2)cc1NC(=S)NC(=O)c1ccccc1Br	69.9*	38.6	86.8*	-3.8	-18.9	7.2	35.8*	47.1	5.6	-0.3

Source: PubChem
